Active and inactive are the calls of the source. The calls are words filed in the database; no cut-off is given here.
How the values were obtained:
[1] = Antitumor activity against mouse early Lewis lung carcinoma allografted in BDF1 mouse assessed as increase in host life span at 36 mg/kg, ip administered as single dose on 1 or 2 days post-tumor implantation; format: functional; settings: route intraperitoneal
In short: (§1)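 BDF1 mice (C57Blk/6 × DBA/2) implanted sc by trocar with ~40 mg Lewis lung tumor fragments from bacteriologically sterile donor tumors. Single ip dose on day 1 or 2, as a solution or suspension in water (CMC or gum acacia) or saline (HPC or Tween 80). Read-out is […]. Same-dose toxicity controls were run in nontumor-bearing mice.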

[2] = Antitumor activity against mouse early Lewis lung carcinoma allografted in BDF1 mouse assessed as increase in host life span at 24 mg/kg, ip administered as single dose on 1 or 2 days post-tumor implantation; format: functional; settings: route intraperitoneal; in short: as §1
[3] = Antitumor activity against mouse early Lewis lung carcinoma allografted in ip dosed BDF1 mouse assessed as disease cure administered as single dose on 1 or 2 days post-tumor implantation measured for 80 days post-drug treatment; format: functional
In short: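 BDF1 mice implanted sc by trocar with ~40 mg Lewis lung fragments from sterile donor tumors. A single ip dose was given on day 1 or 2 after implant, in water or saline vehicle. Cures were scored in animals observed for at least 80 days after treatment. Drug-toxicity controls were matched non-tumor-bearing mice monitored for body weight and deaths.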

[4] = Antitumor activity against mouse early Lewis lung carcinoma allografted in BDF1 mouse assessed as time delay in tumor growth at 36 mg/kg, ip administered as single dose on 1 or 2 days post-tumor implantation; format: functional; settings: route intraperitoneal
In short: (§2)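 BDF1 mice (C57Blk/6 × DBA/2) implanted sc by trocar with ~40 mg Lewis lung tumor fragments from bacteriologically sterile donors. A single ip dose was given on day 1 or 2, as a solution or suspension in water or saline with suspending agent, at ≤0.5 ml. Tumors were measured by caliper at least twice weekly, with weight = ab²/2. Delay was taken as the days for the tumor to reach 1 g.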

Mus musculus [5] = experiment: Antitumor activity against mouse advanced Lewis lung carcinoma allografted in ip dosed BDF1 mouse assessed as disease cure administered as single dose on day 6 or 7 post-tumor implantation; format: functional, organism-based
In short: (§3)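 BDF1 mice (C57Blk/6 × DBA/2) implanted sc by trocar with Lewis lung tumor fragments of about 40 mg, taken only from bacteriologically sterile donor tumors. Mice bearing tumors of about 400 mg (day 6-7) were selected. Each received a single ip dose on day 7, at or below the LD10 in normal mice. Groups were of 10 mice. Tumor weight was taken from calipers as w = ab²/2, measured at least twice weekly. Matched non-tumor mice served as toxicity controls.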

[6] = Antitumor activity against mouse early Lewis lung carcinoma allografted in BDF1 mouse assessed as time delay in tumor growth at 24 mg/kg, ip administered as single dose on 1 or 2 days post-tumor implantation; format: functional; settings: route intraperitoneal; in short: as §2
[7] = Antitumor activity against mouse advanced Lewis lung carcinoma allografted in BDF1 mouse assessed as increase in host life span at 36 mg/kg, ip administered as single dose on 7th day post-tumor implantation; format: functional; settings: route intraperitoneal
In short: (§4)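 BDF1 mice (C57Blk/6 × DBA/2) implanted sc by trocar with about 40 mg Lewis lung tumor fragments from bacteriologically sterile donors. Advanced-disease groups held tumors of about 400 mg by day 6-7, sized by caliper (w = ab²/2). Single ip injection on day 7, in water or saline vehicle, at or below the LD10 in normal mice. Tumors measured at least twice weekly.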

[8] = Ratio of ED50 for antitumor activity against mouse L1210 cells allografted in ip dosed mouse to LD10 for mouse
[9] = Antitumor activity against mouse early Lewis lung carcinoma allografted in BDF1 mouse assessed as increase in host life span at 67 mg/kg, ip administered as single dose on 1 or 2 days post-tumor implantation; format: functional; settings: route intraperitoneal; in short: as §1
[10] = Antitumor activity against mouse early Lewis lung carcinoma allografted in BDF1 mouse assessed as time delay in tumor growth at 67 mg/kg, ip administered as single dose on 1 or 2 days post-tumor implantation; format: functional; settings: route intraperitoneal; in short: as §2
[11] = Antitumor activity against mouse early Lewis lung carcinoma allografted in BDF1 mouse assessed as time delay in tumor growth at 152 mg/kg, ip administered as single dose on 1 or 2 days post-tumor implantation; format: functional; settings: route intraperitoneal; in short: as §2
[12] = Antitumor activity against mouse advanced Lewis lung carcinoma allografted in BDF1 mouse assessed as increase in host life span at 171 mg/kg, ip administered as single dose on 7th day post-tumor implantation; format: functional; settings: route intraperitoneal; in short: as §4
[13] = Antitumor activity against mouse early Lewis lung carcinoma allografted in BDF1 mouse assessed as increase in host life span at 152 mg/kg, ip administered as single dose on 1 or 2 days post-tumor implantation; format: functional; settings: route intraperitoneal; in short: as §1
[14] = Antitumor activity against mouse early Lewis lung carcinoma allografted in BDF1 mouse assessed as increase in host life span at 21 mg/kg, ip administered as single dose on 1 or 2 days post-tumor implantation; format: functional; settings: route intraperitoneal; in short: as §1
[15] = Antitumor activity against mouse early Lewis lung carcinoma allografted in BDF1 mouse assessed as time delay in tumor growth at 32 mg/kg, ip administered as single dose on 1 or 2 days post-tumor implantation; format: functional; settings: route intraperitoneal; in short: as §2
[16] = Antitumor activity against mouse early Lewis lung carcinoma allografted in BDF1 mouse assessed as increase in host life span at 32 mg/kg, ip administered as single dose on 1 or 2 days post-tumor implantation; format: functional; settings: route intraperitoneal; in short: as §1
Mus musculus [17] = experiment: Antitumor activity against mouse advanced Lewis lung carcinoma allografted in BDF1 mouse assessed as disease cure at 33 mg/kg, ip administered as single dose on 7th day post-tumor implantation measured for 80 days post-drug treatment; format: functional, organism-based; set-up: dose 33 mg/kg; in short: as §3
[18] = Antitumor activity against mouse early Lewis lung carcinoma allografted in BDF1 mouse assessed as time delay in tumor growth at 21 mg/kg, ip administered as single dose on 1 or 2 days post-tumor implantation; format: functional; settings: route intraperitoneal; in short: as §2
[19] = Antitumor activity against mouse advanced Lewis lung carcinoma allografted in BDF1 mouse assessed as increase in host life span at 33 mg/kg, ip administered as single dose on 7th day post-tumor implantation; format: functional; settings: route intraperitoneal; in short: as §4
[20] = Antitumor activity against mouse advanced Lewis lung carcinoma allografted in ip dosed BDF1 mouse assessed as increase in host lifespan administered as single dose on day 6 or 7 post-tumor implantation; format: functional
In short: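 Advanced Lewis lung model: about 40 mg fragments implanted sc by trocar into BDF1 mice, and mice with tumors of about 400 mg (day 6-7) selected. Tumor weight from calipers, w = ab²/2. Agent given as one ip dose in distilled water or physiological saline. Nontumor-bearing mice received matching doses as toxicity controls.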

Mus musculus [21] = experiment: Antitumor activity against mouse advanced Lewis lung carcinoma allografted in ip dosed BDF1 mouse assessed as complete regression of established tumor administered as single dose on day 6 or 7 post-tumor implantation; format: functional, organism-based; in short: as §3

C[C@H]1CC[C@H](NC(=O)N(CCCl)N=O)CC1
ILS at 36 mg/kg [1]: 44%
ILS at 24 mg/kg [2]: 37%
Activity [3]: >50%
Time [4]: 14 days
Activity (Mus musculus [5]): Active
Time [6]: 6.5 days
ILS at 36 mg/kg [7]: 46%
Ratio [8]: 0.4

O=NN(CCCl)C(=O)N[C@H]1CC[C@H](NC(=O)N(CCCl)N=O)CC1
ILS at 67 mg/kg [9]: 34%
Time [10]: 2 days
Activity [3]: 10%
Time [11]: 4 days
Activity (Mus musculus [5]): Active
ILS at 171 mg/kg [12]: 146%
ILS at 152 mg/kg [13]: 41%
Ratio [8]: 0.3

O=NN(CCF)C(=O)NC1CCS(=O)(=O)CC1
ILS at 21 mg/kg [14]: 18%
Time [15]: 15 days
Activity [3]: 10%
ILS at 32 mg/kg [16]: 0%
Activity (Mus musculus [17]): inactive
Activity (Mus musculus [5]): inactive
Time [18]: 8.3 days
ILS at 33 mg/kg [19]: 0%
ILS [20]: >25%
inhibition (Mus musculus [21]): inactive
Ratio [8]: 0.3

Source: ChEMBL document CHEMBL3271979, “Inhibition of solid tumors by nitrosoureas. 1. Lewis lung carcinoma” (1977)
